Screens (PubChem)
SENP8 block-1: SENP8 protease inhibition; 1.2% of 330,000 active; Q96LD8; purified SENP8, Z-RLRGG-aminoluciferin cleavage, luminescence; inhibition, % at 10 µM; in the data active = inhibition above about 50%
SENP6 inh: SENP6 protease inhibition | 1.8% of 330,000 active | Recombinant SENP6 catalytic domain, aminoluciferin luminescence | AID 2599 | inhibition, % at 10 µM;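 active = inhibition above about 50% at the single tested dose, limit read from the data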;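 note: plate controls were DMSO wells with enzyme for no effect and DMSO wells lacking enzyme for full effect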
SENP1 inh: blocks the human SENP1 SUMO protease catalytic domain | AID 624204 | Q9P0U3 | inhibition, % at 10 µM | recombinant SENP1 catalytic domain, CyPet-SUMO1-YPet FRET cleavage | 0.21% of 360,000 active;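 active = inhibition at least 30% at 10 µM, raw YFP signal under a set limit, fluorescence ratio 0.5 to 1.5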;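 note: 0% = enzyme with DMSO and 100% = no enzyme wells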
Target sequence (Q9P0U3 419-644 limits assumed): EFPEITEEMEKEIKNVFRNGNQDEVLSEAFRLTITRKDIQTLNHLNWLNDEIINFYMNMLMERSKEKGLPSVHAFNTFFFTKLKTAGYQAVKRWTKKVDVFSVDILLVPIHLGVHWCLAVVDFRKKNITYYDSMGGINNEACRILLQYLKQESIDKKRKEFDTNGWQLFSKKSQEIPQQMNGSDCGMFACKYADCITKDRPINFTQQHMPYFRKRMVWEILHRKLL
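Controls: no-enzyme wells low, DMSO-plus-enzyme wells high control. Test system: human recombinant His6-tagged SENP1 catalytic domain enzyme. Reagent: SFCypet-SUMO1-SFYpet FRET protein substrate, 25 nM final. Doses: one dose per compound, 10 µM, 0.5% DMSO. Detection: FRET, CFP and YFP emission. Timing: 50 min reaction at room temperature.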
SENP7 block: blocks the human protease SENP7; recombinant SENP7, Z-RLRGG-aminoluciferin luminescence, 40 min; inhibition, % at 5 µM; 1.5% of 330,000 active; AID 434973;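 active = inhibition above about 50% at the single test dose, limit read from the data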;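 note: plate controls were DMSO with enzyme for no effect and no enzyme buffer wells for full effect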
Target sequence (Q9BQF6 706-1050 limits assumed): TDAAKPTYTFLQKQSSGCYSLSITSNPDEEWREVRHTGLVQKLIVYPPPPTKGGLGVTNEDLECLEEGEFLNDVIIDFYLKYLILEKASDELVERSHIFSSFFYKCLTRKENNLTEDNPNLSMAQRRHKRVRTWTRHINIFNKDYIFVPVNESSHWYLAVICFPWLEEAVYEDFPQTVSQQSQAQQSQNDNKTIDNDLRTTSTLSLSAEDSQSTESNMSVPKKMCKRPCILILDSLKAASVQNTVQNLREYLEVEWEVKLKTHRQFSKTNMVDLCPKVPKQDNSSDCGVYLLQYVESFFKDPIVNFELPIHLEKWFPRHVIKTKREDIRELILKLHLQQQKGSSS
SENP8 block-2: blocks human SENP8 cleavage of Nedd8 substrate; Q96LD8; inhibition, % at 20 µM; 0.64% of 360,000 active; AID 602440; recombinant SENP8, Nedd8 substrate fluorescence; in the data active = inhibition mostly above about 40%, no sharp cut-off; inactive = mostly below about 27%
The depositor's hits bear a star; i = inactive; / = not tested or not shown. The list is not random: actives were taken first. Their share in the collection is about 2.5%.

SMILES	SENP8 block-1	SENP6 inh	SENP1 inh	SENP7 block	SENP8 block-2
CCCS(=O)(=O)N1CCCC(C(=O)Nc2ccc3c(c2)CCC3)C1 (stereo unspecified)	-1.1	4.6	0.4	-7.0	7.4
O=C(CSc1ccccn1)N1CCNC1=O	-5.4	-3.7	-3.8	1.3	20.4
Oc1ccc(Br)cc1/C=N/N1CCCCC1	84.5*	94.3*	-1.2	53.3*	14.6
CC(=O)Nc1ccc(/C=C2\Sc3ccccc3C2=O)cc1	46.2	67.1*	-37.9	82.9*	-95.9
CCc1ccc2c(c1)c(N=NC1=NC(=O)CS1)c(O)n2C	3.1	4.7	4.6	6.0	40.1*
CCc1ccc(C(=O)COC(=O)c2ccccc2OC)cc1	82.3*	89.1*	1.2	91.3*	5.5
Cc1ccc(S(=O)(=O)Nc2csc(C)c2C(=O)O)cc1	-10.6	-11.1	/	9.7	/
COc1cccc(C(NC(C)=O)c2nc(-c3cccc(F)c3)cs2)c1 (stereo unspecified)	/	/	-0.4	/	4.8
CCc1nnc(NC(=O)CCNC(=O)c2ccco2)s1	-0.2	-9.5	1.5	5.4	5.8
Nc1nc(-c2ccccc2)c(N=Nc2cccnc2)s1	-9.2	-28.3	4.3	-7.1	48.4*
CC(=O)Nc1cccc(C(=O)OCC(=O)N2CCC(c3ccccc3)=N2)c1	-11.6	-28.3	0.1	5.4	3.0
Cc1ccc(N=Nc2ccc(O)c3ncccc23)cc1	/	/	1.0	/	42.9*
CCOC(=O)Cn1c(C)nc2c(C(=O)OCC)sc(C)c2c1=O	2.4	-22.1	2.1	1.8	-241.4
Nc1ccc(Oc2ncccn2)cc1	4.2	30.5	0.8	16.3	82.5*
Cc1cc(C)c2nc(NNC(=O)c3cc(=O)c4ccccc4o3)sc2c1	63.5*	79.1*	9.1	1.9	4.3
O=C(O)c1cc(N/N=C/c2cccnc2)ccc1Cl	15.1	42.7	4.9	12.4	12.0
COC(=O)c1c(N)[nH]c(C(=O)c2ccccc2)c1-c1ccccc1Br	/	/	-0.8	/	4.8
O=C(Nc1ccc(Br)cn1)c1ccc(Cl)s1	42.0	60.8*	1.6	54.5*	8.4
O=C(C1CC(c2ccccc2O)=NO1)N1CCc2ccccc2C1 (stereo unspecified)	-6.2	-13.6	-0.5	4.7	4.2
CC(C)C(=O)NC(c1cccs1)c1cc([N+](=O)[O-])c2cccnc2c1O (stereo unspecified)	4.6	19.9	0.7	18.1	44.5*
Cc1ccc(N=Cc2cccc(O)c2O)c(C)c1	6.6	30.8	1.9	6.4	109.5*
CCS(=O)(=O)C1=NN2C(=N)/C(=C\c3ccc(SCc4ccco4)o3)C(=O)N=C2S1	/	/	-27.7	/	-13.5
CN(C)CCNc1ccc(CO)c2sc3ccc(O)cc3c(=O)c12	/	/	27.4	/	45.1*
COc1ccc(CN2CCNC(=O)C2CC(=O)N(C)CCCN2CCOCC2)cc1C (stereo unspecified)	-8.4	-10.3	-1.5	2.1	-3.9
CN(C)CCNS(=O)(=O)c1ccc(N2CCc3ccccc32)c([N+](=O)[O-])c1	-1.4	-15.1	0.9	2.2	16.4
SMILES	SENP8 block-1	SENP6 inh	SENP1 inh	SENP7 block	SENP8 block-2
Cc1cc(C)c(C#N)c(N2CCN(c3ccccc3F)CC2)n1	-4.3	-3.0	-16.4	-4.6	-42.9
Cc1ccc(NC(=S)NNC(=O)Nc2ccccc2)cc1	29.3	52.5*	0.3	47.2	12.8
Cc1nnc(N/N=C\c2ccc(-c3cccc(C(=O)O)c3)o2)n1N	25.3	52.4*	-8.6	4.7	-360.1
CSc1cccc(NC(=O)/C=C/c2ccco2)c1	-5.9	-4.2	-17.8	-4.4	-22.6
COc1ccc(CCNC(=O)c2ccc(S(=O)(=O)N3CCCCC3)cc2)cc1	0.2	-16.6	2.2	12.1	8.7
COc1ccc(/C(N)=N/OC(=O)CCC2CCCC2)cc1OC	-6.6	-9.3	-0.2	-1.8	-0.1
O=C(CN(Cc1ccco1)C(=O)CCC(=O)Nc1ccccn1)NCc1ccccc1	1.1	-10.8	2.9	0.3	5.5
CCN(CC)CCC12CC(C)OC1=Nc1ccccc1NC2=O (stereo unspecified)	/	/	-2.7	/	20.3
Cc1cc(N=Nc2ccc(C)c(N=Nc3cc(C)c(N)cc3N)c2)c(N)cc1N	52.6*	52.1*	15.7	5.8	30.7
CCN(CC)Cc1cc(O)c(CN(CC)CC)cc1O	/	/	46.3*	/	23.6
C=CCc1cccc2cc(C(=O)Nc3cccc(C(=O)O)c3)c(=O)oc12	21.2	54.6*	/	24.8	/
CCCCC(=Nc1ccc(N)cc1)C1=C(O)C(C(=O)OC)C(C)(C)CC1=O (stereo unspecified)	-2.2	13.7	48.2*	6.4	54.1*
CC1=NN(c2ccccc2)C(=O)C1N=Nc1cccc(O)c1 (stereo unspecified)	4.0	5.3	1.0	-4.0	27.3
Cc1nc2c(nc1C)C(=O)c1ccccc1C2=O	/	/	-0.9	/	64.9*
Cc1ccc2nc(NC(=O)Cc3cccs3)sc2c1	36.5	63.0*	-0.3	54.3*	-1.2
Nc1nn2c(-c3ccccc3)cc(=O)[nH]c2c1N=Nc1ccc(Br)cc1	/	/	5.2	/	41.4*
O=C(Nc1nc2ccsc2c(=O)s1)c1ccc(Cl)cc1	94.1*	94.8*	-28.9	100.0*	-113.2
COC(=O)/C=C1/S/C(=N/NC(=O)c2ccc(OC)cc2)NC1=O	-7.1	-8.8	4.4	5.1	12.6
C/C(=N\OC(=O)c1ccc(F)cc1)c1ccc(F)c(F)c1	72.8*	80.5*	4.6	92.0*	22.6
C[C@@H]1Cc2c(O)c(O)cc(O)c2C(=O)O1	3.5	-1.6	-4.3	1.4	44.4*
O=C(O)C(Cc1c[nH]c2ccccc12)N1C(=O)C2C3c4ccccc4C(c4ccccc43)[C@@H]2C1=O (stereo partly specified)	3.0	20.0	-0.3	3.9	10.4
Cc1cc(C)nc(NC(=O)/C=C/c2ccccc2Cl)c1	-4.1	82.7*	8.7	81.5*	3.4
CCCC[n+]1ccn(-c2nc3ccccc3nc2[N-]S(=O)(=O)c2ccccc2)c1	-6.1	8.3	-123.5	4.7	-294.6
CCOC(=O)NC(=O)/C(N=Nc1cccc(C(F)(F)F)c1)=C(\C)O	-7.8	-10.8	0.3	-1.6	14.0
Cc1ccc(Nc2c(-c3ccc(N(C)C)cc3)nc3ncccn23)cc1	-13.5	-24.3	-33.2	-2.3	-12.9
SMILES	SENP8 block-1	SENP6 inh	SENP1 inh	SENP7 block	SENP8 block-2
Nc1[nH]n2c(=O)cc(-c3ccccc3)nc2c1N=Nc1ccccc1	1.5	8.9	1.4	12.7	56.8*
Cc1ccccc1NC(=O)C(=O)Nc1ccccc1C	9.5	29.9	0.4	80.2*	11.3
O=C1C(Cl)=C(NCCc2ccccc2)C(=O)c2ccccc21	/	/	6.3	/	-82.1
Oc1c(Br)cc(Br)cc1C=Nc1cccc2ncccc12	50.2*	71.9*	-38.2	13.8	-8.0
Cc1ccc(N=Nc2c(N)[nH]n3c(=O)cc(C)nc23)cc1	/	/	1.8	/	32.8
CC1CC(C)(C)Nc2ccc(N=O)cc21 (stereo unspecified)	/	/	-4.5	/	45.0*
